# Experimental data taken from ChEMBL document CHEMBL2380254, “Optimization of tocotrienols as antiproliferative and antimigratory leads” (Eur J Med Chem, 2013).
# What was measured:
# Type in all cases: functional
# [1] = Growth inhibition of human HCC2998 cells assessed as cell growth at 10 uM after 48 hrs by sulforhodamine B assay; conditions: HCC 2998, 48 h, read-out: Activity
# In short: (§1)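 NCI-60 single-dose screen at 10 µM: cells in RPMI 1640 with 5% FBS, preincubated 24 h, then exposed 48 h at 37 °C. TCA fixation (16% final for suspension cells), SRB staining, absorbance 515 nm. Percent growth relative to time-zero and untreated control plates; negative values indicate cell kill.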
# BT-549 = assay: Growth inhibition of human BT549 cells after 48 hrs by sulforhodamine B assay; conditions: BT-549, 48 h
# In short: (§2)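 NCI-60 screen: cells in RPMI 1640 with 5% FBS and 2 mM glutamine, 5000–40,000 cells/well, preincubated 24 h. Five concentrations (10-fold dilutions; 100 to 0.001 µM) applied for 48 h at 37 °C. TCA fixation, SRB stain, absorbance at 515 nm. Time-zero plates included; GI50 where 100×(T−T0)/(C−T0)=50.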
# SW-620 = assay: Growth inhibition of human SW620 cells assessed as cell growth at 10 uM after 48 hrs by sulforhodamine B assay; conditions: SW-620, 48 h, read-out: Activity
# In short: (§3)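 Single-dose NCI-60 test at 10 µM. Cells were grown in RPMI 1640 with 5% FBS and 2 mM L-glutamine, preincubated 24 h, with T0 plates TCA-fixed. Exposure was 48 h at 37 °C, 5% CO2. Cells were fixed with cold TCA (final 10%, 4 °C, 60 min), stained with SRB and read at 515 nm. Percent growth was taken relative to T0 and untreated control; negative values denote cell kill.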
# NCI-H322M = assay: Growth inhibition of human NCI-H322M cells assessed as cell growth at 10 uM after 48 hrs by sulforhodamine B assay; conditions: read-out: Activity
# In short: (§4)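 Single-dose NCI-60 screen: adherent cells in RPMI 1640 with 5% FBS were exposed to 10 µM for 48 h at 37 °C after a 24 h preincubation. They were fixed in situ with cold TCA (10% final), stained with 0.4% SRB in 1% acetic acid, solubilized in 10 mM Tris base, and read at 515 nm. Percent growth was taken relative to time-zero and control plates.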
# [2] = Growth inhibition of human HCC2998 cells after 48 hrs by sulforhodamine B assay; conditions: HCC 2998, 48 h; in short: as §2
# NCI-H460 = assay: Growth inhibition of human NCI-H460 cells assessed as cell growth at 10 uM after 48 hrs by sulforhodamine B assay; conditions: NCI-H460, 48 h, read-out: Activity; in short: as §4
# Malme-3M = assay: Growth inhibition of human MALME-3M cells assessed as cell growth at 10 uM after 48 hrs by sulforhodamine B assay; conditions: read-out: Activity; in short: as §4
# K562 = assay: Growth inhibition of human K562 cells assessed as cell growth at 10 uM after 48 hrs by sulforhodamine B assay; conditions: K562, 48 h, read-out: Activity; in short: as §1
# A549 = assay: Growth inhibition of human A549/ATCC cells assessed as cell growth at 10 uM after 48 hrs by sulforhodamine B assay; conditions: A549, 48 h, read-out: Activity; in short: as §1
# HOP-92 [3] = assay: Growth inhibition of human HOP92 cells assessed as cell growth at 10 uM after 48 hrs by sulforhodamine B assay; conditions: HOP-92, 48 h, read-out: Activity; in short: as §1
# OVCAR-3 = assay: Growth inhibition of human OVCAR3 cells after 48 hrs by sulforhodamine B assay; conditions: OVCAR-3, 48 h
# In short: (§5)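 NCI-60 panel cells grown in RPMI 1640 with 5% FBS and 2 mM L-glutamine, seeded at 5000–40,000 cells/well and preincubated 24 h. Five 10-fold dilutions (0.001–100 µM) from DMSO stocks were added for 48 h at 37 °C. Adherent cells were fixed with cold TCA (10% final) for 60 min at 4 °C, stained with 0.4% SRB, and read at 515 nm. GI50 was set where 100×(T−T0)/(C−T0)=50.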
# OVCAR-5 [4] = assay: Growth inhibition of human OVCAR5 cells after 48 hrs by sulforhodamine B assay; conditions: OVCAR-5, 48 h; in short: as §5
# [5] = Growth inhibition of human EKVX cells after 48 hrs by sulforhodamine B assay; in short: as §2
# MDA-MB-435 = assay: Growth inhibition of human MDA-MB-435 cells assessed as cell growth at 10 uM after 48 hrs by sulforhodamine B assay; conditions: MDA-MB-435, 48 h, read-out: Activity; in short: as §4
# T47D = assay: Growth inhibition of human T47D cells assessed as cell growth at 10 uM after 48 hrs by sulforhodamine B assay; conditions: read-out: Activity; in short: as §3
# HT-29 [6] = assay: Growth inhibition of human HT-29 cells assessed as cell growth at 10 uM after 48 hrs by sulforhodamine B assay; conditions: HT-29, 48 h, read-out: Activity; in short: as §1
# HOP-92 [7] = assay: Growth inhibition of human HOP92 cells after 48 hrs by sulforhodamine B assay; conditions: HOP-92, 48 h; in short: as §2
# OVCAR-4 = assay: Growth inhibition of human OVCAR4 cells after 48 hrs by sulforhodamine B assay; conditions: OVCAR-4, 48 h; in short: as §5
# SR = assay: Growth inhibition of human SR cells assessed as cell growth at 10 uM after 48 hrs by sulforhodamine B assay; conditions: read-out: Activity
# In short: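 Suspension line in RPMI 1640 with 5% FBS, single 10 µM dose for 48 h. Settled cells were fixed with TCA (final 16%), then SRB-stained and read at 515 nm. Percent growth was taken versus T0 and control; negative values denote cytotoxicity.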
# NCI-H226 = assay: Growth inhibition of human NCI-H226 cells assessed as cell growth at 10 uM after 48 hrs by sulforhodamine B assay; conditions: NCI-H226, 48 h, read-out: Activity; in short: as §4
# HT-29 [8] = assay: Growth inhibition of human HT-29 cells after 48 hrs by sulforhodamine B assay; conditions: HT-29, 48 h; in short: as §2
# OVCAR-5 [9] = assay: Growth inhibition of human OVCAR5 cells assessed as cell growth at 10 uM after 48 hrs by sulforhodamine B assay; conditions: OVCAR-5, 48 h, read-out: Activity; in short: as §4
# MDA-MB-468 = assay: Growth inhibition of human MDA-MB-468 cells after 48 hrs by sulforhodamine B assay; conditions: MDA-MB-468, 48 h; in short: as §5
# TK-10 = assay: Growth inhibition of human TK10 cells assessed as cell growth at 10 uM after 48 hrs by sulforhodamine B assay; conditions: TK-10, 48 h, read-out: Activity; in short: as §3
# 786-0 = assay: Growth inhibition of human 786-0 cells after 48 hrs by sulforhodamine B assay; conditions: 786-0, 48 h; in short: as §2
# ACHN = assay: Growth inhibition of human ACHN cells assessed as cell growth at 10 uM after 48 hrs by sulforhodamine B assay; conditions: read-out: Activity; in short: as §1
Compound,growth at 10 µM [1] [%],GI50 (BT-549) [µM],growth at 10 µM (SW-620) [%],growth at 10 µM (NCI-H322M) [%],GI50 [2] [µM],growth at 10 µM (NCI-H460) [%],growth at 10 µM (Malme-3M) [%],growth at 10 µM (K562) [%],growth at 10 µM (A549) [%],growth at 10 µM (HOP-92 [3]) [%],GI50 (OVCAR-3) [µM],GI50 (OVCAR-5 [4]) [µM],GI50 [5] [µM],growth at 10 µM (MDA-MB-435) [%],growth at 10 µM (T47D) [%],growth at 10 µM (HT-29 [6]) [%],GI50 (HOP-92 [7]) [µM],GI50 (OVCAR-4) [µM],growth at 10 µM (SR) [%],growth at 10 µM (NCI-H226) [%],also measured
CC(C)=CCC/C(C)=C/CC/C(C)=C/CC[C@]1(C)CCc2c3c(cc(C)c2O1)OCN(CCCCCO)C3,-48.5,7.34,-83.7,16.8,2.53,-70.2,116,-35,36.1,62.3,6.71,5.93,6.08,44.7,59.5,-34.9,5.42,5.68,-16.9,98.4,GI50 (HT-29 [8]): 3.74 µM; growth at 10 µM (OVCAR-5 [9]): 87.3%; GI50 (MDA-MB-468): 4.14 µM; growth at 10 µM (TK-10): 76.3%; GI50 (786-0): 6.47 µM; growth at 10 µM (ACHN): 81.6%
CC(C)=CCC/C(C)=C/CC/C(C)=C/CC[C@]1(C)CCc2c3c(cc(C)c2O1)OCN(CCc1ccc(O)cc1)C3,-84.7,7.06,-95.2,29.7,1.71,-44.4,95.8,3.51,76.6,69.1,3.56,6.11,6.13,-53.1,6.16,18.6,4,5.36,1.96,88.7,GI50 (HT-29 [8]): 3.53 µM; growth at 10 µM (OVCAR-5 [9]): 91.2%; GI50 (MDA-MB-468): 1.55 µM; growth at 10 µM (TK-10): 100%; GI50 (786-0): 6.61 µM; growth at 10 µM (ACHN): 91%
COc1ccc(CCN2COc3cc(C)c4c(c3C2)CC[C@@](C)(CC/C=C(\C)CC/C=C(\C)CCC=C(C)C)O4)cc1OC,-87.2,1.97,-98.1,4.19,1.48,-68.2,72.9,3.17,58.4,32.7,2,1.86,2.69,-51.1,31.2,0.54,1.55,1.63,4.1,112,GI50 (HT-29 [8]): 1.85 µM; growth at 10 µM (OVCAR-5 [9]): 42.7%; GI50 (MDA-MB-468): 1.46 µM; growth at 10 µM (TK-10): 97.7%; GI50 (786-0): 1.78 µM; growth at 10 µM (ACHN): 75.7%
CC(C)=CCC/C(C)=C/CC/C(C)=C/CC[C@]1(C)CCc2c3c(c(C)c(C)c2O1)OCN(CCCCCO)C3,60.8,7.34,-18.6,91,2.53,-49.6,106,-55.4,80.3,63.4,6.71,5.93,6.08,35.5,94.4,55.1,5.42,5.68,-44.4,102,GI50 (HT-29 [8]): 3.74 µM; growth at 10 µM (OVCAR-5 [9]): 94.4%; GI50 (MDA-MB-468): 4.14 µM; growth at 10 µM (TK-10): 97.5%; GI50 (786-0): 6.47 µM; growth at 10 µM (ACHN): 101%
